Assay [1] deals with Muscarinic acetylcholine receptor. As to the kind of experiment: Compound was evaluated for the inhibition of [3H]QNB binding to Muscarinic acetylcholine receptor from male Olac rat brain.
In assay [2] the target is D(2) dopamine receptor (Bos taurus) (UniProt P20288). As to the kind of experiment: Inhibition of [3H]spiperone binding to Dopamine receptor D2 from calf caudate.
In assay [3] the test system is Mus musculus. Kind of assay: Dose below which no catalepsy was observed at any time period (following p.o. dosing). The format is functional. A digest of the protocol:
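CFW mice (21-23 g), three per group, dosed orally in water or 0.5% carboxymethylcellulose. Checked at 0.25, 2.5 and 5.0 h for holding one hind limb on a 2-cm rubber bung and staying on a vertical grid, judged against a control by a trained observer.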

The species entered for assay [4] is Rattus norvegicus. As to the kind of experiment: Compound behavior in rat. The format is functional. Details: unit not given here. A digest of the protocol:
(§1)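 Olac-Wistar rats (180-190 g), eight per group, dosed orally, front paws placed on a 1.5-cm rod 7 cm above the table. Tested at 0.5, 1, 1.5, 2, 3, 4 and 5 h, up to 20 min hold. Each animal's maximum score (0-5 by time held) was summed, giving a group maximum of 40.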

Assay [5] concerns Rattus norvegicus. Kind of assay: Rotarod response in rat to assess muscular incoordination (following p.o. dosing). The format is functional. A digest of the protocol:
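Male Olac-Wistar rats (140-150 g), five per group, fed ad libitum, dosed orally. Tested 1 and 2 h later on a horizontal rod (2 rpm, 32 mm diameter), maximum 30 s. Mean time compared with vehicle controls by Mann-Whitney U test, significant at p < 0.05.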
In general terms: In the rotarod test animals must keep their balance on a rotating rod.

The subject of assay [6] is Mus musculus. As to the kind of experiment: Compound administered perorally was evaluated for the hypothermia (rectal temperature ) in mice. It counts as functional. The method in brief: (§2)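 Groups of three CFW mice (21-23 g) received oral compound in water or 0.5% carboxymethylcellulose. Rectal temperature was taken at 0.25, 2.5 and 5.0 h. Mean change from the group's initial mean was summed over the three times. Hypothermia scored if the summed reduction was >4 °C.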

Assay [7] relates to Rattus norvegicus. As to the kind of experiment: Compound administered perorally was evaluated for the conditioned avoidance response in rats. The format is functional. The method in brief: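 Olac-Wistar rats (120-130 g) trained to cross a shuttle box on a 5-s buzzer, with mild shock if no response within 1 s after it ends. Only high-responders used. Groups of five were dosed orally in water or 0.5% carboxymethylcellulose 1 h 50 min before testing. After 10-min habituation they were tested 20 min. Blockade = shocks as % of stimuli presented.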

Assay [8] addresses D(2) dopamine receptor (Bos taurus) (UniProt P20288). As to the kind of experiment: Inhibition of [3H]spiperone binding to dopamine receptor D2 from calf caudate.
Assay [9] concerns Mus musculus. As to the kind of experiment: Compound administered perorally was evaluated for the hypothermia (rectal temperature) in mice. The format is functional. A digest of the protocol: as §2
For assay [10], the target named is Muscarinic acetylcholine receptor. Kind of assay: Inhibition of [3H]QNB binding to muscarinic cholinergic receptor from male Olac rat brain.
The species entered for assay [11] is Rattus norvegicus. Kind of assay: compound behavior in rat. The format is functional. Details: unit not given here. The method in brief:
as §1

Assay [12] relates to Rattus norvegicus. As to the kind of experiment: The compound was evaluated for the anticonflict behavior in male wistar rats as rate of responses (reward) following dose of 5.0 mg/kg po. Further details: unit: responses/min. The format is functional. A digest of the protocol: (§3)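 Male Wistar rats on 23-h food deprivation, water ad libitum, trained to lever-press for food on continuous reinforcement until stable. Compound or vehicle given orally in randomized sequence 60 min before testing. Responses/min were recorded in reward, timeout and conflict components. Differences from control were tested by Wilcoxon test.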

The test system of assay [13] is Rattus norvegicus. As to the kind of experiment: The compound was evaluated for the anticonflict behavior in male wistar rats as rate of responses (conflict) following dose of 5.0 mg/kg po. The format is functional. Details: unit: responses/min. A digest of the protocol:
as §3

In assay [14] the test system is Rattus norvegicus. Kind of assay: The compound was evaluated for the anticonflict behavior in male wistar rats as rate of responses (conflic) following dose of 20 mg/kg po. Further details: unit: responses/min. The format is functional. A digest of the protocol:
as §3

Assay [15] has as its system Rattus norvegicus. As to the kind of experiment: The compound was evaluated for the anticonflict behavior in male wistar rats as rate of responses (timeout) following dose of 2.5 mg/kg po. It counts as functional. The method in brief:
as §3

Assay [16] has as its system Rattus norvegicus. Kind of assay: The compound was evaluated for the anticonflict behavior in male wistar rats as rate of responses (conflict) following dose of 40 mg/kg po. The format is functional. A digest of the protocol: as §3
Assay [17] concerns Rattus norvegicus. As to the kind of experiment: The compound was evaluated for the anticonflict behavior in male wistar rats as rate of responses (reward) following dose of 10 mg/kg po. It counts as functional. Further details: unit: responses/min. The method in brief: as §3
The test system of assay [18] is Rattus norvegicus. As to the kind of experiment: The compound was evaluated for the anticonflict behavior in male wistar rats as rate of responses (timeout) following dose of 5.0 mg/kg po. The format is functional. Further details: unit: responses/min. A digest of the protocol:
as §3

In assay [19] the test system is Rattus norvegicus. As to the kind of experiment: The compound was evaluated for the anticonflict behavior in male wistar rats as rate of responses (conflict) following dose of 0 mg/kg po. Further details: unit: responses/min. The format is functional. A digest of the protocol: as §3
Assay [20] concerns Rattus norvegicus. As to the kind of experiment: The compound was evaluated for the anticonflict behavior in male wistar rats as rate of responses (reward) following dose of 2.5 mg/kg po. The format is functional. A digest of the protocol: as §3
Assay [21] has as its system Rattus norvegicus. Kind of assay: The compound was evaluated for the anticonflict behavior in male wistar rats as rate of responses (conflict) following dose of 10 mg/kg po. It counts as functional. Further details: unit: responses/min. The method in brief: as §3
Assay [22] relates to Rattus norvegicus. Kind of assay: The compound was evaluated for the anticonflict behavior in male wistar rats as rate of responses (reward) following dose of 20 mg/kg po. The format is functional. Details: unit: responses/min. The method in brief:
as §3

Assay [23] has as its system Rattus norvegicus. Kind of assay: The compound was evaluated for the anticonflict behavior in male wistar rats as rate of responses (reward) following dose of 40 mg/kg po. It counts as functional. The method in brief: as §3
The subject of assay [24] is Rattus norvegicus. Kind of assay: The compound was evaluated for the anticonflict behavior in male wistar rats as rate of responses (conflict) following dose of 2.5 mg/kg po. The format is functional. A digest of the protocol:
as §3

For assay [25], the system named is Rattus norvegicus. Kind of assay: The compound was evaluated for the anticonflict behavior in male wistar rats as rate of responses (timeout) following dose of 40 mg/kg po. The format is functional. A digest of the protocol: as §3
Assay [26] deals with Rattus norvegicus. Kind of assay: The compound was evaluated for the anticonflict behavior in male wistar rats as rate of responses (timeout) following dose of 10 mg/kg po. The format is functional. Further details: unit: responses/min. A digest of the protocol: as §3
Assay [27] relates to Rattus norvegicus. Kind of assay: The compound was evaluated for the anticonflict behavior in male wistar rats as rate of responses (timeout) following dose of 20 mg/kg po. It counts as functional. Further details: unit: responses/min. The method in brief: as §3
The subject of assay [28] is Rattus norvegicus. As to the kind of experiment: The compound was evaluated for the anticonflict behavior in male wistar rats as rate of responses (reward) following dose of 0 mg/kg po. It counts as functional. Further details: unit: responses/min. A digest of the protocol: as §3
The test system of assay [29] is Rattus norvegicus. As to the kind of experiment: The compound was evaluated for the anticonflict behavior in male wistar rats as rate of responses (timeout) following dose of 0 mg/kg po. It counts as functional. A digest of the protocol: as §3

pIC50: −log10 of the molar value.

One may read the IC50 as the midpoint of a concentration-inhibition curve. Usually pIC50 stands for −log10 of the IC50, conventionally taken in molar units. As to `CC(C)n1cc2c(n1)Nc1ccc(F)cc1N=C2N1CCN(C)CC1`, the IC50 in assay [1] was determined as 7.2 µM. In addition, the pIC50 in assay [2] is 5.96. For the same molecule, the results for the EDmin in assay [3] and in [6] were 200 mg/kg and 50 mg/kg, respectively. This molecule returned an Activity in assay [4] greater than 50. The ED amounted to 40 mg/kg in assay [5] and 25 mg/kg in assay [7].

Consider `CN1CCN(C2=Nc3ccccc3Nc3nn(C)cc32)CC1`, for which, in assay [1], the IC50 stood at 38 µM. Further, in [2], the pIC50 is 5.20. In addition, the EDmin in assay [3] was found to be 200 mg/kg; in [6], 50 mg/kg. The Activity in assay [4] amounted to 50. Also, the ED in assay [5] and in assay [7] was greater than 50 mg/kg throughout.

The molecule `Cn1cc2c(n1)Nc1ccc(F)cc1N=C2N1CCNCC1` yielded a concentration for half-maximal inhibition (IC50) in assay [1] greater than 10 µM. Further, in assay [2], the pIC50 was 5.28. The results for the EDmin in assay [3] and in assay [6] were greater than 400 mg/kg and 200 mg/kg, respectively. Further, the ED in assay [5] and in assay [7] was greater than 50 mg/kg each time.

In [1], `CCCn1cc2c(n1)Nc1ccc(F)cc1N=C2N1CCN(C)CC1` returned an IC50 of 16 µM. In [2], this molecule had a pIC50 of 6.74. Moreover, the EDmin in [3] came out at 200 mg/kg; in assay [6], 25 mg/kg. Moreover, the Activity in assay [4] is greater than 50. Moreover, the figures for the ED in [5] and in [7] were 50 mg/kg and 40 mg/kg, respectively.

Consider `CN1CCN(C2=Nc3ccccc3Nc3c2cnn3C)CC1`, for which, in assay [1], the IC50 is greater than 100 µM. In addition, in [2], the pIC50 was 2.82. Besides, the EDmin in assay [3] and in [6] was greater than 400 mg/kg in each case. The Activity in [4] was greater than 50. The ED in [5] and in assay [7] was greater than 50 mg/kg each time.

As for `CCCCCCn1cc2c(n1)Nc1ccc(F)cc1N=C2N1CCN(C)CC1.Cl`, the pIC50 in [8] is 6.15. Further, the EDmin in assay [9] is 100 mg/kg; in assay [3], greater than 400 mg/kg. Besides, the ED in assay [5] and in assay [7] was greater than 50 mg/kg throughout. Moreover, the IC50 in [10] was found to be 18 µM. This molecule also had an Activity in [11] greater than 50.

In the case of `CN1CCN(C2=Nc3cc(Cl)ccc3Nc3nn(C)cc32)CC1`, the pIC50 in [8] was 6.17. The Activity in [12] was 27.5; in assay [13], 6; in [14] it was 7.8; in assay [15], 9.3; in [16], 4.8; in [17] it was 26.3. The Activity in [18] came to 7.9; in [19] it was 1.1; in assay [20] it was 24.9; in assay [21], 8.1; in assay [22], 5.4; in assay [23], 14.1. The Activity was 5.6 in assay [24]; 4.6 in assay [25]; 6.5 in assay [26]; 9.6 in [27]; 24.9 in assay [28]; 2.1 in assay [29]. In addition, the Activity in assay [11] was greater than 25. Also, the figures for the EDmin in assay [9] and in [3] were 0.8 mg/kg and 12.5 mg/kg, respectively. Moreover, the ED is greater than 10 mg/kg in [5] and 10 mg/kg in assay [7]. Moreover, the 50% inhibitory concentration (IC50) in [10] is 8.9 µM.

For the origin of these results see ChEMBL document CHEMBL1124378, “Synthesis and pharmacological evaluation of a series of 4-piperazinylpyrazolo[3,4-b]- and -[4,3-b][1,5]benzodiazepines as potential anxiolytics” (J Med Chem, 1989).
